# Screening results: PubChem BioAssay, several laboratories
# This is a sample that favours compounds with a hit; in the whole collection about 1.3% have one here.
# Arrestin-AP2 inh – blocks beta-arrestin peptide binding to AP2 adaptin; FITC-arrestin peptide / GST-AP2 beads, flow cytometry; AP2 beta2 appendage carries R879A mutation; AID 504490; 0.31% of 340,000 active; inhibition, % at 10 µM;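 active means inhibition above a set limit, near 3 SD of compounds lacking own fluorescence, cut at about 54% in these data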;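 further: plate controls were DMSO wells for no effect and 5 µM unlabelled arrestin peptide for full effect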
#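 System: GST-tagged AP2 beta2-adaptin appendage (R879A) on 4 µm glutathione beads / Reagent: FITC-arrestin peptide, 50 nM / Detection: HyperCyt-sampled flow cytometry, FL1 channel, ex 488/em 535 nm / Timing: 12 min plus 1 h, RT / Buffer or medium: PBS plus Tween 20 (0.05%) and BSA (0.1%)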
# PLCb3 inh – PLC-beta3 (human) inhibition, primary screen | Q01970 | Purified PLC-beta3, fluorogenic substrate, fluorescence | inhibition, % at 12.2 µM | 0.18% of 370,000 active;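 further: 0% = median of compound wells on plate and 100% = full blocker control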
# PLC-gamma1 inh – PLC-gamma1 (human) inhibition, primary screen | P19174 | inhibition, % at 12.2 µM | purified PLC-gamma1, fluorogenic substrate, fluorescence | 0.84% of 370,000 active | AID 720700; in the data active means inhibition above about 9.5%
# NTR1 ag – agonists of human neurotensin receptor NTR1; P30989; activation, % at 20 µM; NTR1-U2OS beta-arrestin-GFP spot imaging, agonist mode; 0.17% of 330,000 active;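 active means activation at or above 40% of the spot to cytoplasm intensity ratio, with at least 20 cells analyzed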;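 further: 0% = DMSO without peptide and 100% = 100 nM NTR1 peptide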
# Arr AP2 CP1 – inhibitors of human beta-arrestin and AP2 interaction | 2% of 1,300 active | AID 504908 | inhibition, % at 10 µM | shares compounds with Arrestin-AP2 inh | GST-AP2 beads, FITC arrestin peptide binding, flow cytometry; GST-fused beta2-adaptin appendage, R879A mutant;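 active means inhibition above a set limit, roughly 3 SD of non-fluorescent compound noise, cut at about 38% in these data; inactive means inhibition at or below that limit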;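 further: loss of bead fluorescence from 50 nM FITC arrestin peptide bound to appendage; 0% = negative control wells and 100% = excess unlabelled arrestin peptide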
# GST-FITC bead – GST-GSH bead binding interference, counter-screen; shares compounds with Arrestin-AP2 inh; GST-fluorescein binding to GSH beads, fluorescence; inhibition, % at 10 µM; 2% of 1,300 active;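 active means inhibition above 50%, about 3 SD of the inhibition seen with non-fluorescent compounds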;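 further: fluorescein maleimide labelled GST captured on 4 micron glutathione beads; higher means more loss of bead fluorescence from quenching or blocked binding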
# PLCg1 ctr – counter-screen for PLC-beta3 inhibitors: inhibitors of human PLC-gamma1; shares compounds with PLC-gamma1 inh; purified PLC-gamma1, fluorogenic substrate, fluorescence; inhibition, % at 12.3 µM; 3.1% of 3,300 active; AID 743258; in the data active means inhibition above about 9.5%
# PLCbeta3 conf – human PLC-beta3 inhibition, confirmation; shares compounds with PLC-gamma1 inh; purified PLC-beta3, fluorogenic substrate fluorescence; inhibition, % at 12.3 µM; 1% of 3,300 active; AID 743261
# * marks the source's active call; other numbers are inactive results; / = no result shown. Unless noted, no stated cut-off is given here; in the data, active means inhibition above about 11%; inactive means the rest.
SMILES,Arrestin-AP2 inh,PLCb3 inh,PLC-gamma1 inh,NTR1 ag,PLCg1 ctr,PLCbeta3 conf,others
COC(=O)C(NC(=O)CCc1c(C)nc2ncnn2c1C)C(C)C (stereo not drawn),11.9,3.1,9.7*,-0.7,-5.2,0.1,
O=C(Nc1ccc(F)cc1)Nc1nnc(COc2ccccc2F)s1,105.7*,5.5,11.5*,5.5,-5.4,-4.4,Arr AP2 CP1=-7.8;GST-FITC bead=34.3
COC(=O)C(C(=O)OC)[C@H]1C=C[C@@H](C(=O)NS(=O)(=O)c2ccc(C)cc2)N(C(C)=O)C1,/,-0.3,80.7*,/,76.5*,-4.2,
CCOc1ncccc1C(=O)Nc1cc(S(=O)(=O)N2CCOCC2)ccc1OCC(F)(F)F,29.2,-2.4,2.3,4.4,/,/,Arr AP2 CP1=0.7;GST-FITC bead=9.5
COC(=O)c1cc2c(c3c4cc(F)ccc4n(S(=O)(=O)c4ccccc4)c13)C(=O)N(Cc1ccc(N(C)C)cc1)C2,/,-6.2,-7.6,/,/,/,
Cc1cccc(NC(=O)Cn2c(=O)n(CCc3c[nH]c4ccccc34)c(=O)c3cccnc32)c1,/,4.8,11.1*,0.6,-0.3,0.9,
O=C(Nc1ccccc1)Nc1ccc(F)c([N+](=O)[O-])c1,0.6,3.6,5.6,3.4,/,/,
Cc1ccc(-c2nnn(CC(=O)Nc3ccccc3N3CCOCC3)n2)cc1,10.6,4.9,10.5*,3.4,-2.4,1.2,
CCOC(=O)C1=C(C)OC2(O)c3ccccc3C(=O)C12O (stereo not drawn),-11.3,2.1,10.3*,-0.5,-1.9,-3.8,
CC(C)(C)c1cc(C(=O)NNC(=O)Nc2ccccc2)n(Cc2ccccc2)n1,27.4,10.5,12.4*,-0.3,16.9*,18.5*,
CC(=O)c1ccc(N2CCN(C(=S)NCc3ccco3)CC2)cc1,-16.5,-16.5,-2.3,-0.8,/,/,
COCCNC(=O)Cn1nc(-c2ccc(Cl)cc2)c2ccccc2c1=O,63.8*,3.3,11.6*,-1.1,-3.4,-0.6,Arr AP2 CP1=-4.2;GST-FITC bead=2.6
Cc1cc(NC(=O)CCCC(=O)O)nc(C)n1,-1.3,5.4,10.5*,1.1,-1.9,-0.8,
O=C(Cn1cnc2sc(-c3ccccc3)cc2c1=O)NCCc1ccccc1,-5.3,-5.5,-1.3,-0.6,/,/,
Cc1ccc(-c2nc(C3CCCN(S(=O)(=O)c4ccc(C)c(C)c4)C3)no2)cc1 (stereo not drawn),/,4.5,8.3,/,/,/,
N#Cc1cccc(NC(=O)OC2CCC23CCC(c2ccccc2)CC3)c1 (stereo not drawn),/,4.6,1.0,/,/,/,
CC(C)(C)NC(=O)COC(=O)c1ccccc1OCC(=O)Nc1ccc(Br)cc1,103.3*,2.5,2.9,0.1,/,/,Arr AP2 CP1=-8.6;GST-FITC bead=-3.4
C=CCN1C(=O)[C@@H](CC(=O)NCCCOC)[C@]2(C(=O)OCC)CCCCC/C=C/12,/,1.4,1.6,/,/,/,
CCN(CC)S(=O)(=O)c1ccc2c(c1)nc(CCC(=O)Nc1cccc(C(F)(F)F)c1)n2CC,85.0*,1.3,5.3,0.2,/,/,Arr AP2 CP1=1.2;GST-FITC bead=1.9
Cc1cccc(NC(=O)CN(C)S(=O)(=O)c2ccc(Cl)cc2)n1,-7.7,3.8,-1.6,0.0,/,/,
CCOC(=O)CC[C@@H]1CC[C@]2(CCCN(C(=O)c3ccno3)C2)O1,/,2.1,0.2,/,/,/,
O=C(Nc1cnccn1)Nc1ccccc1F,-14.2,-6.2,1.3,0.2,/,/,Arr AP2 CP1=-5.8;GST-FITC bead=2.0
COCc1cn(-c2cccc(-c3noc4c3C(=O)N(CC(=O)N3CCOCC3)CC4)c2)nn1,/,0.1,0.2,/,/,/,
CNC(=O)CN1C(=O)CSc2ncccc21,16.5,14.1*,3.7,-2.0,1.7,1.8,
O=C(CNC(=O)OCc1ccccc1)NC1CCCCCCC1,11.6,6.6,10.3*,-0.7,-0.8,2.4,
COc1ccc(C2c3c(-c4ccccc4)n[nH]c3C(=O)N2c2ccc(C(=O)O)cc2)cc1 (stereo not drawn),3.3,6.4,10.5*,5.1,-3.6,-4.8,
CCN(CC(=O)Nc1c(F)cccc1F)C(=O)c1ccc2ccccc2n1,5.4,2.8,1.9,0.3,/,/,
COc1ccc(S(=O)(=O)N2CCN(C)CC2)cc1NC(=O)c1ccccc1C,26.2,-6.5,1.5,2.2,/,/,Arr AP2 CP1=-1.4;GST-FITC bead=-3.5
CN(Cc1ccccc1)C(=O)c1cccc(NC(=O)Cc2ccc(NC(=O)C3CCN(C(=O)c4ccccc4)CC3)cc2)c1,21.4,-0.9,-2.8,/,/,/,
COc1ccc(N2CCN(C(=O)C3CCN(S(=O)(=O)c4ccc5c(c4)CC(C)N5C(=O)C4CC4)CC3)CC2)cc1 (stereo not drawn),/,-2.4,0.9,/,/,/,
